pEC50, pIC50: −log10 of the molar value.
What was measured:
[1] = molecular target: T1, Metabotropic glutamate receptor 1 (Homo sapiens, UniProt Q13255); experiment: Agonistic activity at mGlu1-alpha receptor expressed in CHO cells; assay type: functional, cell-based
[2] = molecular target: T2, Metabotropic glutamate receptor 2 (Homo sapiens, UniProt Q14416); experiment: Agonistic activity at mGlu2 receptor expressed in CHO cells; assay type: functional, cell-based
In short: (§1)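 CHO cells expressing the receptor were kept at 37 °C in DMEM with 2 mM glutamine, 1% proline and 10% dialyzed FCS, and plated 2 days before assay. Cells were incubated 10 min in PBS with ligand, 10 µM forskolin and 1 mM IBMX, and cAMP was measured by RIA. Agonism is inhibition of forskolin-induced cAMP versus buffer-only control.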

[3] = molecular target: T3, Metabotropic glutamate receptor 6 (Homo sapiens, UniProt O15303); experiment: Agonistic activity at mGlu6 receptor expressed in CHO cells; assay type: functional, cell-based; in short: as §1
T3 sequence (O15303 whole entry): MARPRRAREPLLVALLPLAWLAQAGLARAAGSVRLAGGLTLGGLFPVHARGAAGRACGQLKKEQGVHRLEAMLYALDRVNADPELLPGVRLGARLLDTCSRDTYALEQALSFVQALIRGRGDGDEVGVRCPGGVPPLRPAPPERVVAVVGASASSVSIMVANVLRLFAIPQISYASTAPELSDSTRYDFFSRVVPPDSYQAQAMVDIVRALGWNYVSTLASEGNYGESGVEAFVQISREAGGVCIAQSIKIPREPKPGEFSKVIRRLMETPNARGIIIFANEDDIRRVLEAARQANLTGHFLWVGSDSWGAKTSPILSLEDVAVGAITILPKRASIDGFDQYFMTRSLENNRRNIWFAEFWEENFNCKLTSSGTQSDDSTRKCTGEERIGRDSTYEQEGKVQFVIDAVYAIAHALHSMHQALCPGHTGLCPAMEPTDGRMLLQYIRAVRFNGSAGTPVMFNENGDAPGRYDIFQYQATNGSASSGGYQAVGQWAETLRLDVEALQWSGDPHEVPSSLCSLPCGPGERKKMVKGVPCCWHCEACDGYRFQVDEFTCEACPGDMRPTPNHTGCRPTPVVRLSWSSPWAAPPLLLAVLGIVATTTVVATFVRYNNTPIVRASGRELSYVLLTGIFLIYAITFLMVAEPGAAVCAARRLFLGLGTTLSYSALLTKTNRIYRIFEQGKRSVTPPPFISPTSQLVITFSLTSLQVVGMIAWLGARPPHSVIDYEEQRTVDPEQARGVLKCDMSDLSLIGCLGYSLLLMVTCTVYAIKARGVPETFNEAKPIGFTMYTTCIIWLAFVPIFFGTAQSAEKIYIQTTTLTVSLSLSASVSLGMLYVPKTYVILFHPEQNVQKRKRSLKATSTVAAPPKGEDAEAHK

[4] = molecular target: T3, Metabotropic glutamate receptor 6; experiment: Agonist activity of the compound at Metabotropic Excitatory Amino acid Receptors Expressed in CHO cells. mGlu6; assay type: functional, cell-based
In short: (§2)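 CHO cells expressing mGlu2, mGlu4a or mGlu6, seeded 2 days before assay. Incubated 10 min in PBS with ligand, 10 µM forskolin and 1 mM IBMX. […] EC50 from dose-response, mean ± SEM of at least two independent experiments.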

[5] = molecular target: Glutamate NMDA receptor; experiment: Agonistic activity at NMDA receptor of rat brain membrane using [3H]MK-801 as radioligand; assay type: functional
In short: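 Rat brain membranes were prepared per Ransom and Stec. [3H]MK-801 binding was run on fully stimulated membranes, with incubation lengthened to 4 h.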

[6] = molecular target: T1, Metabotropic glutamate receptor 1; experiment: Agonist activity of the compound at Metabotropic Excitatory Amino acid Receptors Expressed in CHO cells. mGlu1-alpha; assay type: functional, cell-based
In short: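 CHO cells stably expressing mGlu1α, seeded 2 days before assay and labelled with [3H]inositol (1 µCi/mL) for 24 h. Ligand in PBS-LiCl for 20 min; total [3H]inositol mono-, bis- and trisphosphates by ion-exchange chromatography, fold over buffer-only control. EC50 from dose-response, mean ± SEM of at least two independent experiments.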

[7] = molecular target: Glutamate receptor ionotropic, kainate; experiment: The compound was evaluated for agonist to competitive inhibition of radioligand ([3H]- kainic acid ) at Ionotropic glutamate receptor kainate; assay type: functional
[8] = molecular target: Glutamate NMDA receptor; experiment: The compound was evaluated for agonist activity at NMDA receptor in rat cortical wedge preparation; assay type: functional
In short: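 Rat cortical wedge under superfusion. Test and standard compounds were dissolved in the superfusion medium, and the potential difference between the recording and reference electrodes was charted.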

[9] = molecular target: Glutamate receptor ionotropic, AMPA (Rattus norvegicus, UniProt P19490+P19491+P19492+P19493); experiment: Agonistic activity at Ionotropic glutamate receptor AMPA of rat brain membrane using [3H]AMPA as radioligand; assay type: functional
[10] = molecular target: T4, Metabotropic glutamate receptor 4 (Homo sapiens, UniProt Q14833); experiment: Agonistic activity at mGlu4a receptor expressed in CHO cells; assay type: functional, cell-based; in short: as §1
T4 sequence (Q14833 whole entry): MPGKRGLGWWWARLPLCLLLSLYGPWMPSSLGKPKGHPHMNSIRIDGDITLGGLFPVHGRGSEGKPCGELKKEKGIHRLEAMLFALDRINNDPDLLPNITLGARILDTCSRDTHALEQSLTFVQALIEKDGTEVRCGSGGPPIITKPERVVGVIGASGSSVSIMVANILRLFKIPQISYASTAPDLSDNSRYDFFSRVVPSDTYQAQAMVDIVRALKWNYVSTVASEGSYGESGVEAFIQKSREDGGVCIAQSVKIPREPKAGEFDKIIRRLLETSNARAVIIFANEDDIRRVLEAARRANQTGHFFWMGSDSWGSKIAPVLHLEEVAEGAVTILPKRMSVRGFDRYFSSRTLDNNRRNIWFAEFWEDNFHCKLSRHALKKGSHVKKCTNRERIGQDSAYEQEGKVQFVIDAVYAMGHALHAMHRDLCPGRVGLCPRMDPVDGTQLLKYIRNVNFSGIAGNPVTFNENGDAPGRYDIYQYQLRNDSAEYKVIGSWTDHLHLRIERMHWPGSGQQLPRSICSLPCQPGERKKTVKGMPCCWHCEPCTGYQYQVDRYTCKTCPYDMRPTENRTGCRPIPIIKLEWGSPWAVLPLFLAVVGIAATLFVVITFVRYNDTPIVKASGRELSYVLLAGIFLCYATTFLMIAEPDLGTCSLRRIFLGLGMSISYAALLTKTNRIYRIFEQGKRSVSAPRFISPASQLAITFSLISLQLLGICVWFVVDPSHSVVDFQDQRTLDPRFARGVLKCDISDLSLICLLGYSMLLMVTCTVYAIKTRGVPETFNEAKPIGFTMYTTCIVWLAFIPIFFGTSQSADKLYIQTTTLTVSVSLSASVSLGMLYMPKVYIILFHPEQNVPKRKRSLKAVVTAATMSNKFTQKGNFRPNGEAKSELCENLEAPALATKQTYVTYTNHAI

[11] = molecular target: T4, Metabotropic glutamate receptor 4; experiment: Agonist activity of the compound at Metabotropic Excitatory Amino acid Receptors Expressed in CHO cells. mGlu4a; assay type: functional, cell-based; in short: as §2
[12] = molecular target: T2, Metabotropic glutamate receptor 2; experiment: Agonist activity of the compound at Metabotropic Excitatory Amino acid Receptors Expressed in CHO cells. mGlu2; assay type: functional, cell-based
In short: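 CHO cells expressing mGlu2, mGlu4a or mGlu6, seeded 2 days before assay. Incubated 10 min in PBS with ligand, 10 µM forskolin and 1 mM IBMX. EC50 from dose-response, mean ± SEM of at least two independent experiments.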

T1 sequence (Q13255 whole entry): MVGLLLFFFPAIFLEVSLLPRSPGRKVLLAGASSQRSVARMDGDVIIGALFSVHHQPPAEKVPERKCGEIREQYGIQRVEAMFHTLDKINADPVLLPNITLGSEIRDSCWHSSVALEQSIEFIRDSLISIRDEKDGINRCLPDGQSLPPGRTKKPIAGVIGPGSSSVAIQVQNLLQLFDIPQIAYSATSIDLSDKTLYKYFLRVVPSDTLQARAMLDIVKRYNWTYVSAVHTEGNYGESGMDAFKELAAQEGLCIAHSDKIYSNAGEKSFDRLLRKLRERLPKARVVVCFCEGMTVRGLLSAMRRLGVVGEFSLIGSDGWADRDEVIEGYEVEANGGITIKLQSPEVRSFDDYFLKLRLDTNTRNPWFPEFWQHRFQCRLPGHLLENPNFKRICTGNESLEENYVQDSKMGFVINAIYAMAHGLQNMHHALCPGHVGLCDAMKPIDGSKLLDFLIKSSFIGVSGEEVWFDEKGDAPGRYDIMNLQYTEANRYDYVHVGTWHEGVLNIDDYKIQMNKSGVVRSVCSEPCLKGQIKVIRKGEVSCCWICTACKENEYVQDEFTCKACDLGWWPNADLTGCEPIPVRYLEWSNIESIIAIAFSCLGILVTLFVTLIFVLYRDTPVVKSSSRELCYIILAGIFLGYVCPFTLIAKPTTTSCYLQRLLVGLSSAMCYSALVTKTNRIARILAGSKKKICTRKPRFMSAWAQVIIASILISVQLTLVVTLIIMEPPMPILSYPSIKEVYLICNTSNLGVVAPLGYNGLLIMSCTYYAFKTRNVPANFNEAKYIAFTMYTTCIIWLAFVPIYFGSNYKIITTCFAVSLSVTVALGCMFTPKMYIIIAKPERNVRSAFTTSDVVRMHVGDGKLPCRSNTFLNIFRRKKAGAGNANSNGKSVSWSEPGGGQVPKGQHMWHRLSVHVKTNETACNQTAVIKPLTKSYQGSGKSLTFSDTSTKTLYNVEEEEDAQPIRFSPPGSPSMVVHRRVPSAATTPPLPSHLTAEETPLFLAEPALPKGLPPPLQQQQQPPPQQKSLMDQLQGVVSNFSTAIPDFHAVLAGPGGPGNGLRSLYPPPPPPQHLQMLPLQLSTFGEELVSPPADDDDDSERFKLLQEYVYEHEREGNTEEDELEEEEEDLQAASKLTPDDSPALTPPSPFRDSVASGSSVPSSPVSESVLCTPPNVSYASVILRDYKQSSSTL
T2 sequence (Q14416 whole entry): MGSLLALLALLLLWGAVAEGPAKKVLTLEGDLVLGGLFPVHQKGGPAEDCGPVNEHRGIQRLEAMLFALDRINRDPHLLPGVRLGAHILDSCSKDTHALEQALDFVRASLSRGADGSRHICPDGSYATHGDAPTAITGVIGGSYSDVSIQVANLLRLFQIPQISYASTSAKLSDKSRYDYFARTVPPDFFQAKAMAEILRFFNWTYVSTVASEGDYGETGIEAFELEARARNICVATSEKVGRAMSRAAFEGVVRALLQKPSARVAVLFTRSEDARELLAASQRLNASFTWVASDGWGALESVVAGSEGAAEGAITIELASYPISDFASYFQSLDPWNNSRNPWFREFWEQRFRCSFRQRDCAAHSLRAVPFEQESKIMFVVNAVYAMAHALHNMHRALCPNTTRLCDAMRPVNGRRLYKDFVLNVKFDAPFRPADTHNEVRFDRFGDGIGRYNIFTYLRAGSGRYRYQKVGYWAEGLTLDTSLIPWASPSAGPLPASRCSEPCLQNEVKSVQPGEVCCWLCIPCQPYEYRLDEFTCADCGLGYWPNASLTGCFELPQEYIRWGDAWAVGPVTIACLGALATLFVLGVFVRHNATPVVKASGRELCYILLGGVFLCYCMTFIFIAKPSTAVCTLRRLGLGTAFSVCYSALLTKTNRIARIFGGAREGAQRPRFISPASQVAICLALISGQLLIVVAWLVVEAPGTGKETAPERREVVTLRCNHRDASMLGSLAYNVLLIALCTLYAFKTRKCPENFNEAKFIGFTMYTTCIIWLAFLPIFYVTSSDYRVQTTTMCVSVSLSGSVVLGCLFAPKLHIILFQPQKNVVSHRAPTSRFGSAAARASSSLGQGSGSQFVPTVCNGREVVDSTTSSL

| SMILES | pEC50 [1] | pEC50 [2] | pEC50 [3] | also measured |
| --- | --- | --- | --- | --- |
| N[C@@H](CC(=O)O)C(=O)O [ASPARTIC ACID] | < 3.00 | < 3.00 | < 3.00 | – |
| N[C@H](CC(=O)O)C(=O)O [D-ASPARTATE] | < 3.00 | < 3.00 | < 3.00 | – |
| Cc1o[nH]c(=O)c1C(N)C(=O)O (stereo not drawn) | – | – | – | pEC50 [4]: < 3.00; pIC50 [5]: < 4.00; pEC50 [6]: < 3.00; pIC50 [7]: < 4.00; pEC50 [8]: 4.92; pIC50 [9]: < 4.00 |
| Cc1onc(O)c1CCC(N)C(=O)O (stereo not drawn) | < 3.00 | < 3.00 | 4.09 | pEC50 [10]: < 2.52 |
| N[C@H](CCCC(=O)O)C(=O)O | < 3.00 | < 3.00 | < 3.00 | – |
| Cc1o[nH]c(=O)c1CCCCC(N)C(=O)O (stereo not drawn) | < 3.00 | < 3.00 | < 3.00 | – |
| N[C@@H](CCCC(=O)O)C(=O)O [(S)-2-AMINOADIPIC ACID] | < 3.00 | 4.46 | 3.85 | pEC50 [10]: < 2.52 |
| Cc1onc(O)c1C[C@H](N)C(=O)O [(S)-AMPA] | – | – | – | pEC50 [4]: 3.66; pEC50 [11]: < 2.52; pEC50 [6]: < 3.00; pEC50 [12]: < 3.00 |
| NC(CCCCCC(=O)O)C(=O)O (stereo not drawn) | < 3.00 | < 3.00 | < 3.00 | – |
| NC(CCCCC(=O)O)C(=O)O (stereo not drawn) | < 3.00 | < 3.00 | < 3.00 | – |
| Cc1onc(O)c1CCCC(N)C(=O)O (stereo not drawn) | < 3.00 | < 3.00 | 3.39 | pEC50 [10]: < 2.52 |
| Cc1onc(O)c1C[C@@H](N)C(=O)O | – | – | – | pEC50 [4]: < 3.00; pEC50 [6]: < 3.00; pEC50 [12]: < 3.00 |
